Active and inactive are the calls of the source.
Key:
[1] = test system: RAW264.7; assay: Reduction in LPS/INFgamma-induced iNOS protein expression in mouse RAW264.7 cells incubated for 20 hrs by Western blotting; type: functional, cell-based
How it was run: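 LPS/IFNγ-stimulated RAW264.7 cells treated with compound for 20 h. iNOS, COX-2 and GAPDH detected by Western blot; representative of at least three independent experiments.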

[2] = AUC (0 to infinity) in Sprague-Dawley rat at 3 mg/kg, iv by HPLC-MS method; type: ADME, organism-based; set-up: time infinity, dose 3 mg/kg, route intravenous; details: plasma
How it was run: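 Male rats (330−380 g, 9−10 weeks old), jugular vein cannulated 1 day before dosing, fasted; 3 mg/kg iv or oral in DMA/PEG400 (30/70, v/v), n = 3. Blood (150 μL) drawn at 0, 2, 5 (iv only), 15, 30 min and 1, 2, 4, 6, 8, 12, 24 h, kept on ice; plasma analysed by HPLC-MS; noncompartmental analysis.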

[3] = Cmax in Sprague-Dawley rat at 3 mg/kg, po by HPLC-MS method; type: ADME, organism-based; set-up: dose 3 mg/kg, route oral; details: in vivo
How it was run: (§1)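 Male rats (330−380 g, 9−10 weeks), jugular vein cannula implanted 1 day before, fasted. 3 mg/kg given iv or orally (n = 3) in DMA/PEG400 30/70 v/v. Blood (150 μL) drawn at 0, 2, 5 (iv only), 15, 30 min and 1, 2, 4, 6, 8, 12, 24 h; plasma analysed by HPLC-MS; noncompartmental analysis.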

[4] = Clearance in Sprague-Dawley rat at 3 mg/kg, iv by HPLC-MS method; type: ADME, organism-based; set-up: dose 3 mg/kg, route intravenous; details: in vivo; how it was run: as §1
[5] = test system: A549; assay: Induction of c-Jun protein accumulation in human A549 cells incubated for 24 hrs by Western blotting; type: functional, cell-based
[6] = test system: NCI-H460; assay: Down regulation of cyclin A2 expression in human NCI-H460 cells incubated for 24 hrs by Western blotting; type: functional, cell-based
[7] = test system: Mus musculus; assay: Toxicity in Nu-Foxn1'nu mouse assessed as effect on motor coordination at 5 mg/kg, po administered once daily on day 1 to 10, day 15 to 19 and day 22 to 26 measured during day 58 to 61 post dose by rotarod test; type: organism-based; set-up: dose 5 mg/kg, route oral; details: in vivo
How it was run: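 Male nude mice already used in the A549 xenograft study (oral dosing, vehicle 25% DMA + 75% PEG400). Groups: vehicle (n = 8), 5 mg/kg (n = 7), 10 mg/kg (n = 8), plus untreated nontumor mice (n = 5). Rota-rod training on day 58, testing on days 59–61, rod accelerating 2 to 30 rpm over 300 s. Read-out was latency to fall, 300 s cutoff.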

[8] = test system: NCI-H460; assay: Growth inhibition of human NCI-H460 cells; type: functional
How it was run: (§2)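 Cells seeded per well: NUGC-3 4500, HONE-1 6000, MCF-7 6500, NCI-H460 2500, HepG2 10000, A549 5000; A549 grown in RPMI 1640 with 2 g/L NaHCO₃, 2 mM L-glutamine and 10% FBS. GI₅₀ = concentration giving 50% growth inhibition, mean of at least three experiments each in duplicate. Paclitaxel served as positive control.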

[9] = test system: Mus musculus; assay: Toxicity in human A549 cells xenografted Nu-Foxn1'nu mouse assessed as incidence of overt toxicity at 10 mg/kg, po administered once daily on day 1 to 10, day 15 to 19 and day 22 to 26; type: organism-based; set-up: dose 10 mg/kg, route oral; details: in vivo
How it was run: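 Four-week-old male nude mice given 10 million A549 cells subcutaneously in the right flank. At ~60 mm³, randomised to vehicle (25% DMA + 75% PEG400) or oral gavage once daily (n = 8). Mice monitored for overt adverse signs, with body weight tracked.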

[10] = Apparent elimination half life in Sprague-Dawley rat at 3 mg/kg, po by HPLC-MS method; type: ADME, organism-based; set-up: dose 3 mg/kg, route oral; details: in vivo, read-out: betat1/2(app) (converted); how it was run: as §1
[11] = test system: MCF7; assay: Induction of c-Jun protein accumulation in human MCF7 cells incubated for 24 hrs by Western blotting; type: functional, cell-based
[12] = test system: Transmissible gastroenteritis virus; assay: Antiviral activity against Transmissible gastroenteritis virus infected in ST cells assessed as reduction in caspase-3 activation pre-treated before virus infection measured 16 hrs post virus infection by Western blotting; type: functional, organism-based
How it was run: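 ST cells pretreated with compound, then infected with TGEV. Western blot for nucleocapsid (N) protein, caspase 3 (cleavage of procaspase 3) and GAPDH at 16 hpi. Representative of at least three independent experiments.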

[13] = test system: A549; assay: Growth inhibition of human A549 cells; type: functional; how it was run: as §2
[14] = test system: Transmissible gastroenteritis virus; assay: Antiviral activity against Transmissible gastroenteritis virus infected in ST cells pre-treated 2 hrs before virus infection measured 6 hrs post virus infection by immunofluorescent assay; type: functional, organism-based; details: Alphacoronavirus 1, ST
How it was run: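 ST cells, with or without 2 h compound pretreatment (10 concentrations), infected with TGEV at MOI 10. Immunofluorescence with anti-spike and anti-nucleocapsid antibodies at 6 hpi. EC50 from dose–response curves, mean of at least three experiments, each in duplicate.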

[15] = test system: Murine hepatitis virus; assay: Antiviral activity against Murine hepatitis virus JHM infected in mouse DBT cells assessed as reduction in N-protein expression at 0.05 to 0.5 uM pre-treated 1 hr before virus infection and measured 24 hrs post infection by immunofluorescent assay; type: functional, organism-based
How it was run: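 DBT cells (2.8 × 10⁵/well) seeded the day before infection in DMEM with 2% FBS. Compound added 1 h before MHV-JHM at MOI 0.005 (virus grown in BNL CL.2 cells). Cytopathic effect viewed by phase contrast and N protein by immunofluorescence at 24 hpi.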

## CCN1Cc2c(c3ccc(OC)cc3c3cc(OC)c(OC)cc23)C(O)C1 (stereo not given)
[1]
  Activity: Active
[2]
  AUC(0-inf): 999 ng·h/mL
[3]
  Cmax: 72.4 ng/mL
[4]
  clearance: 51.8 mL/min/kg
[5]
  Activity: Active
[6]
  Activity: Active
[7]
  Activity: Non-toxic
[8]
  GI50: 20 nM
[9]
  Activity: Non-toxic
[10]
  half-life: 11.8 h
[11]
  Activity: Active
[12]
  Activity: Active
[13]
  GI50: 20 nM
[14]
  EC50: 40 nM
[15]
  Activity: Active

— ChEMBL document CHEMBL2177013, “Synthesis and biological evaluation of tylophorine-derived dibenzoquinolines as orally active agents: exploration of the role of tylophorine e ring on biological activity” (J Med Chem, 2012)
